Measurements as given in article PMC2847506 (Phytochemistry, 2010).

Key:
NF-κB p65 (RelA) subunit = NF-κB p65 (RelA) subunit (Homo sapiens, UniProt Q04206); assay: Enzyme-based ELISA NF-κB; assay type: biochemical
[1] = Stability in solvents at room temperature; assay type: physicochemical; details: kept in CDCl3 or deuteriobenzene at room temperature; [2+2] addition
HT-29 human cancer cells = assay: In vivo hollow fiber assay, HT-29; set-up: species or system human cells in host mice; details: HT29, ip administration, 0.5 to 10 mg per kg per day for four days
Outline: (§1)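 Murine hollow fiber model following an NCI procedure, with human cancer cells (HT-29, LNCaP, MCF-7) held in fibers. Test compound given ip at 0.5 to 10 mg/kg per day for four days, in 5% EtOH plus 5% Tween 80 in physiologic saline. Paclitaxel positive control at 2.0 mg/kg per day for four days.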

[2] = system: MCF-7 (human breast cancer); assay: In vivo hollow fiber assay, MCF-7; set-up: species or system human cells in host mice; details: MCF-7, ip administration, 0.5 to 10 mg per kg per day for four days
Outline: as §1

[3] = system: HT-29 human colon cancer cell line; assay: Cytotoxic activity against the HT-29 cell line; assay type: cell-based; details: for Cytotoxicity ED50: HT-29 cells
[4] = Body weight of host mice in the hollow fiber assay; assay type: in vivo; details: highest two doses (10 and 5 mg/kg/day), ip, over the course of the study
Outline: as §1

[5] = system: LNCaP (hormone-dependent human prostate cancer); assay: In vivo hollow fiber assay, LNCaP; set-up: species or system human cells in host mice; details: ip administration, 0.5 to 10 mg per kg per day for four days
Outline: as §1

[6] = system: P-388 lymphocytic murine leukemia; details: ref Herz et al., 1981; cited from earlier work

Chain of NF-κB p65 (RelA) subunit (Q04206 whole entry, species assumed): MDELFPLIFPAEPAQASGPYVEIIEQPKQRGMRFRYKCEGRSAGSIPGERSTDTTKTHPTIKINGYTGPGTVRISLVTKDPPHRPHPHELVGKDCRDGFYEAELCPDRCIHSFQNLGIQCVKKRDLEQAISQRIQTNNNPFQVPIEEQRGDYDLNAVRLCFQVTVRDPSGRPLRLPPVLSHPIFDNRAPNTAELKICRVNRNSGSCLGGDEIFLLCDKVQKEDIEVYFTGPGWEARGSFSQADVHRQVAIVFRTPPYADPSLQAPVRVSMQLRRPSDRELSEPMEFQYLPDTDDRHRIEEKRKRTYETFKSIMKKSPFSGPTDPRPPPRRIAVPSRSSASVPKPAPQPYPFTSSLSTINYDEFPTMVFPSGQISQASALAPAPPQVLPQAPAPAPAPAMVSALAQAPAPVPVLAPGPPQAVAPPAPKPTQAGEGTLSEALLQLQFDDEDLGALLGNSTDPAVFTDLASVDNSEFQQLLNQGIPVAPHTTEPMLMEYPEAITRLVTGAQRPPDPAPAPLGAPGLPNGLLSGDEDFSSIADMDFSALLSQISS

13-acetoxyrolandrolide [Compound 3]
NF-κB Inhibition ED50 (NF-κB p65 (RelA) subunit): 7.1 µM | stability in solvents [1]: partially transformed to compound 6 | inhibition of proliferation in hollow fibers (HT-29 human cancer cells): no inhibition of proliferation was observed | inhibition of proliferation in hollow fibers [2]: no inhibition of proliferation was observed | Cytotoxicity ED50 [3]: 0.16 µM | body weight loss [4]: up to 20% | inhibition of proliferation in hollow fibers [5]: no inhibition of proliferation was observed | in vivo antitumor activity [6]: weak

2-epi-glaucolide E [Compound 5]
NF-κB Inhibition ED50 (NF-κB p65 (RelA) subunit): > 10 µM | Cytotoxicity ED50 [3]: 9.4 µM

8-desacyl-13-acetoxyrolandrolide-8-O-tiglate [Compound 4]
Cytotoxicity ED50 [3]: 1.5 µM | change of potency of the inhibitory effect on HT-29 cells relative to compound 3 ([3]; tiglate instead of methacrylate on C-8): decreased around ten times

2α,13-diacetoxy-4α-hydroxy-8α-methacryloyloxybourbonen-12,6α-olide [Compound 6]
NF-κB Inhibition ED50 (NF-κB p65 (RelA) subunit): 2.8 µM
